ChEMBL document CHEMBL2146464, “Structure-activity relationship study of nitrosopyrimidines acting as antifungal agents” (Bioorg Med Chem, 2012)
Converted amounts (≈) assume the structure as drawn. The source made the active and inactive calls. The rule behind the calls is not given here.

Assays:
Candida albicans [1] = assay: Antifungal activity against Candida albicans ATCC 10231 after 48 hrs by NCCLS broth microdilution method; format: functional; details: ATCC 10231, 48 h, read-out: MIC100
Procedure, shortened: (§1)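 Yeast MIC by NCCLS M27-A3 broth microdilution in RPMI-1640 buffered to pH 7.0 with MOPS. Twofold dilutions of 250–0.98 µg/mL, final DMSO ≤1%. Inoculum 1–5 × 10³ CFU/mL. Incubated at 30 °C in a moist dark chamber. Read visually at 48 h. MIC100 is the lowest concentration with no visible growth versus drug-free control.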

Candida tropicalis [2] = assay: Antifungal activity against Candida tropicalis after 48 hrs by NCCLS broth microdilution method; format: functional; details: read-out: MIC100; procedure, shortened: as §1
Cryptococcus neoformans [3] = assay: Antifungal activity against Cryptococcus neoformans ATCC 32264 after 48 hrs by NCCLS broth microdilution method; format: functional; details: ATCC 32264, 48 h, read-out: MIC100; procedure, shortened: as §1
Candida tropicalis [4] = assay: Antifungal activity against Candida tropicalis by microplate reader analysis; format: functional
Trichophyton rubrum [5] = assay: Antifungal activity against Trichophyton rubrum CCC 110 by NCCLS broth microdilution method; format: functional; details: read-out: MIC100
Procedure, shortened: (§2)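 MIC by broth microdilution per NCCLS M27-A3/M38-A2 in RPMI-1640 buffered to pH 7.0 with MOPS. Twofold dilutions from 250–0.98 µg/mL, final DMSO ≤1%. Inoculum 1–5 × 10³ CFU/mL. Incubated in a moist dark chamber, 30 °C for Aspergillus and 28–30 °C for dermatophytes. Read visually when control growth allowed. Endpoint is the lowest concentration giving total inhibition of visible growth (MIC100).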

[6] = test system: Trichophyton mentagrophytes; assay: Antifungal activity against Trichophyton mentagrophytes ATCC 9972 by NCCLS broth microdilution method; format: functional; details: read-out: MIC100; procedure, shortened: as §2
Candida albicans [7] = assay: Fungicidal activity against Candida albicans ATCC 10231 after 48 hrs by agar plate dilution method; format: functional; details: ATCC 10231, 48 h
Procedure, shortened: (§3)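 MFC: after the microdilution MIC, material from each clear well was plated onto RPMI-1640 agar buffered with MOPS. Plates incubated at 30 °C and read after 48 h. MFC is the lowest concentration giving total inhibition of visible growth.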

Candida tropicalis [8] = assay: Fungicidal activity against Candida tropicalis after 48 hrs by agar plate dilution method; format: functional; procedure, shortened: as §3
Cryptococcus neoformans [9] = assay: Fungicidal activity against Cryptococcus neoformans ATCC 32264 after 48 hrs by agar plate dilution method; format: functional; details: ATCC 32264, 48 h; procedure, shortened: as §3
Aspergillus flavus = assay: Antifungal activity against Aspergillus flavus ATCC 9170 at 0.98 to 250 ug/mL by NCCLS broth microdilution method; format: functional, organism-based; procedure, shortened: as §2
Aspergillus fumigatus = assay: Antifungal activity against Aspergillus fumigatus ATCC 26934 at 0.98 to 250 ug/mL by NCCLS broth microdilution method; format: functional, organism-based; procedure, shortened: as §2
Aspergillus niger = assay: Antifungal activity against Aspergillus niger ATCC 9029 at 0.98 to 250 ug/mL by NCCLS broth microdilution method; format: functional, organism-based; procedure, shortened: as §2
Nannizzia gypsea = assay: Antifungal activity against Microsporum gypseum CCC 115 at 0.98 to 250 ug/mL by NCCLS broth microdilution method; format: functional, organism-based; procedure, shortened: as §2
Trichophyton rubrum [10] = assay: Fungicidal activity against Trichophyton rubrum CCC 110 at 0.98 to 250 ug/mL after 48 hrs by agar plate dilution method; format: functional, organism-based
Procedure, shortened: (§4)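 Samples from each clear well of the MIC broth microdilution tray were plated onto RPMI-1640 agar buffered with MOPS. That tray had compounds twofold diluted in RPMI (pH 7.0, MOPS) from 250–0.98 µg/mL with inoculum of 1–5 × 10³ CFU/mL, incubated at 28–30 °C for dermatophytes. Plates were incubated at 30 °C and read at 48 h. MFC was taken as the lowest concentration giving total inhibition of visible growth.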

[11] = test system: Trichophyton mentagrophytes; assay: Fungicidal activity against Trichophyton mentagrophytes ATCC 9972 at 0.98 to 250 ug/mL after 48 hrs by agar plate dilution method; format: functional, organism-based; procedure, shortened: as §4
Candida albicans [12] = assay: Antifungal activity against Candida albicans ATCC 10231 assessed as growth inhibition at 250 ug/mL after 24 hrs by microplate reader analysis; format: functional; details: ATCC 10231, 24 h, read-out: GI
Procedure, shortened: (§5)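 96-well RPMI-1640 wells with compound at final 250–0.98 µg/mL (DMSO ≤1%). Inoculum 100 µL, 1–5 × 10³ CFU/mL, 200 µL final. Each well includes growth (DMSO, no compound) and sterility controls. % inhibition = 100 − (CTW−SCW)/(GCW−SCW) × 100, run in duplicate.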

Candida tropicalis [13] = assay: Antifungal activity against Candida tropicalis assessed as growth inhibition at 250 ug/mL by microplate reader analysis; format: functional; details: read-out: GI
Cryptococcus neoformans [14] = assay: Antifungal activity against Cryptococcus neoformans ATCC 32264 assessed as growth inhibition at 250 ug/mL after 48 hrs by microplate reader analysis; format: functional; details: ATCC 32264, 48 h, read-out: GI
Procedure, shortened: (§6)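 Microplate growth-inhibition assay in RPMI-1640, compound at final 250–0.98 µg/mL (DMSO ≤1%). Inoculum 1–5 × 10³ CFU/mL. Sterility and DMSO growth controls included. Percent inhibition is computed from blank-corrected OD relative to the growth control, tested in duplicate.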

Candida albicans [15] = assay: Antifungal activity against Candida albicans ATCC 10231 assessed as growth inhibition at 125 ug/mL after 24 hrs by microplate reader analysis; format: functional; details: ATCC 10231, 24 h, read-out: GI; procedure, shortened: as §5
Candida tropicalis [16] = assay: Antifungal activity against Candida tropicalis assessed as growth inhibition at 125 ug/mL by microplate reader analysis; format: functional; details: read-out: GI
Cryptococcus neoformans [17] = assay: Antifungal activity against Cryptococcus neoformans ATCC 32264 assessed as growth inhibition at 125 ug/mL after 48 hrs by microplate reader analysis; format: functional; details: ATCC 32264, 48 h, read-out: GI; procedure, shortened: as §6
Candida albicans [18] = assay: Antifungal activity against Candida albicans ATCC 10231 assessed as growth inhibition at 62.5 ug/mL after 24 hrs by microplate reader analysis; format: functional; details: ATCC 10231, 24 h, read-out: GI; procedure, shortened: as §5
Candida tropicalis [19] = assay: Antifungal activity against Candida tropicalis assessed as growth inhibition at 62.5 ug/mL by microplate reader analysis; format: functional; details: read-out: GI
Cryptococcus neoformans [20] = assay: Antifungal activity against Cryptococcus neoformans ATCC 32264 assessed as growth inhibition at 62.5 ug/mL after 48 hrs by microplate reader analysis; format: functional; details: ATCC 32264, 48 h, read-out: GI; procedure, shortened: as §6
Candida albicans [21] = assay: Antifungal activity against Candida albicans ATCC 10231 assessed as growth inhibition at 31.25 ug/mL after 24 hrs by microplate reader analysis; format: functional; details: ATCC 10231, 24 h, read-out: GI; procedure, shortened: as §5
Candida tropicalis [22] = assay: Antifungal activity against Candida tropicalis assessed as growth inhibition at 31.25 ug/mL by microplate reader analysis; format: functional; details: read-out: GI
Cryptococcus neoformans [23] = assay: Antifungal activity against Cryptococcus neoformans ATCC 32264 assessed as growth inhibition at 31.25 ug/mL after 48 hrs by microplate reader analysis; format: functional; details: ATCC 32264, 48 h, read-out: GI; procedure, shortened: as §6
Candida albicans [24] = assay: Antifungal activity against Candida albicans ATCC 10231 assessed as growth inhibition at 15.6 ug/mL after 24 hrs by microplate reader analysis; format: functional; details: ATCC 10231, 24 h, read-out: GI; procedure, shortened: as §5
Candida tropicalis [25] = assay: Antifungal activity against Candida tropicalis assessed as growth inhibition at 15.6 ug/mL by microplate reader analysis; format: functional; details: read-out: GI
Cryptococcus neoformans [26] = assay: Antifungal activity against Cryptococcus neoformans ATCC 32264 assessed as growth inhibition at 15.6 ug/mL after 48 hrs by microplate reader analysis; format: functional; details: ATCC 32264, 48 h, read-out: GI; procedure, shortened: as §6
Candida albicans [27] = assay: Antifungal activity against Candida albicans ATCC 10231 assessed as growth inhibition at 7.8 ug/mL after 24 hrs by microplate reader analysis; format: functional; details: ATCC 10231, 24 h, read-out: GI; procedure, shortened: as §5
Candida tropicalis [28] = assay: Antifungal activity against Candida tropicalis assessed as growth inhibition at 7.8 ug/mL by microplate reader analysis; format: functional; details: read-out: GI
Cryptococcus neoformans [29] = assay: Antifungal activity against Cryptococcus neoformans ATCC 32264 assessed as growth inhibition at 7.8 ug/mL after 48 hrs by microplate reader analysis; format: functional; details: ATCC 32264, 48 h, read-out: GI; procedure, shortened: as §6
Candida albicans [30] = assay: Antifungal activity against Candida albicans ATCC 10231 assessed as growth inhibition at 3.9 ug/mL after 24 hrs by microplate reader analysis; format: functional; details: ATCC 10231, 24 h, read-out: GI; procedure, shortened: as §5
Candida tropicalis [31] = assay: Antifungal activity against Candida tropicalis assessed as growth inhibition at 3.9 ug/mL by microplate reader analysis; format: functional; details: read-out: GI
Cryptococcus neoformans [32] = assay: Antifungal activity against Cryptococcus neoformans ATCC 32264 assessed as growth inhibition at 3.9 ug/mL after 48 hrs by microplate reader analysis; format: functional; details: ATCC 32264, 48 h, read-out: GI; procedure, shortened: as §6
Candida albicans [33] = assay: Antifungal activity against Candida albicans ATCC 10231 after 24 hrs by microplate reader analysis; format: functional; details: ATCC 10231, 24 h; procedure, shortened: as §5
[34] = Acute toxicity in bony fish assessed as mortality at 35 ug/mL after 96 hrs; details: actinopterygii; read-out: Activity
Procedure, shortened: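 Guppy (Poecilia reticulata) acute static exposure: 10 fish per concentration in 2 L wide-mouthed jars holding the test solution. Compounds were added from […] to give the final concentrations. Dead fish were counted and removed every 24 h, with general condition noted; percentage mortality was scored at 96 h. Two experiments, each in triplicate.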

Cryptococcus neoformans [35] = assay: Antifungal activity against Cryptococcus neoformans ATCC 32264 after 48 hrs by microplate reader analysis; format: functional; details: ATCC 32264, 48 h; procedure, shortened: as §6

CCCCNc1nc(N)nc(OC)c1N=O
MIC (Candida albicans [1]): 62.5 µg/mL (≈ 277 µM) | MIC (Candida tropicalis [2]): 62.5 µg/mL (≈ 277 µM) | MIC (Cryptococcus neoformans [3]): 125 µg/mL (≈ 555 µM) | MIC50 (Candida tropicalis [4]): 7.8 µg/mL (≈ 34.6 µM) | MIC (Trichophyton rubrum [5]): 250 µg/mL (≈ 1110 µM) | MIC [6]: 250 µg/mL (≈ 1110 µM) | MFC (Candida albicans [7]): 250 µg/mL (≈ 1110 µM) | MFC (Candida tropicalis [8]): 250 µg/mL (≈ 1110 µM) | MFC (Cryptococcus neoformans [9]): 250 µg/mL (≈ 1110 µM) | Activity (Aspergillus flavus): inactive | Activity (Aspergillus fumigatus): inactive | Activity (Aspergillus niger): inactive | Activity (Nannizzia gypsea): inactive | Activity (Trichophyton rubrum [10]): inactive | Activity [11]: inactive | inhibition of growth at 250 µg/mL (Candida albicans [12]): 100% | inhibition of growth at 250 µg/mL (Candida tropicalis [13]): 100% | inhibition of growth at 250 µg/mL (Cryptococcus neoformans [14]): 100% | inhibition of growth at 125 µg/mL (Candida albicans [15]): 100% | inhibition of growth at 125 µg/mL (Candida tropicalis [16]): 100% | inhibition of growth at 125 µg/mL (Cryptococcus neoformans [17]): 100% | inhibition of growth at 62.5 µg/mL (Candida albicans [18]): 100% | inhibition of growth at 62.5 µg/mL (Candida tropicalis [19]): 100% | inhibition of growth at 62.5 µg/mL (Cryptococcus neoformans [20]): 85.5% | inhibition of growth at 31.25 µg/mL (Candida albicans [21]): 98.2% | inhibition of growth at 31.25 µg/mL (Candida tropicalis [22]): 93.2% | inhibition of growth at 31.25 µg/mL (Cryptococcus neoformans [23]): 75% | inhibition of growth at 15.6 µg/mL (Candida albicans [24]): 86.2% | inhibition of growth at 15.6 µg/mL (Candida tropicalis [25]): 85.2% | inhibition of growth at 15.6 µg/mL (Cryptococcus neoformans [26]): 63.1% | inhibition of growth at 7.8 µg/mL (Candida albicans [27]): 50.4% | inhibition of growth at 7.8 µg/mL (Candida tropicalis [28]): 57.7% | inhibition of growth at 7.8 µg/mL (Cryptococcus neoformans [29]): 52.4% | inhibition of growth at 3.9 µg/mL (Candida albicans [30]): 20% | inhibition of growth at 3.9 µg/mL (Candida tropicalis [31]): 16.3% | inhibition of growth at 3.9 µg/mL (Cryptococcus neoformans [32]): 11.3% | MIC50 (Candida albicans [33]): 7.8 µg/mL (≈ 34.6 µM) | mortality at 96 h, 35 ug/mL [34]: 0% | MIC50 (Cryptococcus neoformans [35]): 7.8 µg/mL (≈ 34.6 µM)
